Measurements from ChEMBL document CHEMBL1147862, “Studies on synthesis and pharmacological activities of 3,6-disubstituted-1,2,4-triazolo[3,4-b]-1,3,4-thiadiazoles and their dihydro analogues” (2007).

Key:
Assay type in all cases: functional
[1] = test system: Mus musculus; assay: Analgesic activity in Swiss mouse assessed as increase in reaction time at 20 mg/kg, po after 30 mins by Eddy's hot plate technique
In short: (§1)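 Swiss mice of either sex, 25–35 g, placed one at a time on a hot plate held at 55 °C. End point is paw licking or jumping, whichever comes first, with a 15 s cut-off to avoid paw injury. Reaction time is recorded and reported as percent increase in reaction time.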

[2] = test system: Mus musculus; assay: Analgesic activity in Swiss mouse assessed as increase in reaction time at 20 mg/kg, po after 60 mins by Eddy's hot plate technique; in short: as §1
[3] = test system: Mus musculus; assay: Analgesic activity in Swiss mouse assessed as increase in reaction time at 20 mg/kg, po after 90 mins by Eddy's hot plate technique; in short: as §1
[4] = test system: Candida albicans; assay: Antifungal activity against Candida albicans at 10 ug/ml by paper disc method; conditions: read-out: IZ
[5] = test system: Candida albicans; assay: Antifungal activity against Candida albicans at 20 ug/ml by paper disc method; conditions: read-out: IZ
[6] = test system: Candida albicans; assay: Antifungal activity against Candida albicans at 30 ug/ml by paper disc method; conditions: read-out: IZ
[7] = test system: Aspergillus niger; assay: Antifungal activity against Aspergillus niger at 10 ug/ml by paper disc method; conditions: read-out: IZ
[8] = test system: Aspergillus niger; assay: Antifungal activity against Aspergillus niger at 20 ug/ml by paper disc method; conditions: read-out: IZ
[9] = test system: Aspergillus niger; assay: Antifungal activity against Aspergillus niger at 30 ug/ml by paper disc method; conditions: read-out: IZ
[10] = test system: Escherichia coli; assay: Antibacterial activity against Escherichia coli at 10 ug/ml by agar plate diffusion technique; conditions: read-out: IZ
[11] = test system: Escherichia coli; assay: Antibacterial activity against Escherichia coli at 20 ug/ml by agar plate diffusion technique; conditions: read-out: IZ
[12] = test system: Escherichia coli; assay: Antibacterial activity against Escherichia coli at 30 ug/ml by agar plate diffusion technique; conditions: read-out: IZ
[13] = test system: Pseudomonas aeruginosa; assay: Antibacterial activity against Pseudomonas aeruginosa at 10 ug/ml by agar plate diffusion technique; conditions: read-out: IZ
[14] = test system: Pseudomonas aeruginosa; assay: Antibacterial activity against Pseudomonas aeruginosa at 20 ug/ml by agar plate diffusion technique; conditions: read-out: IZ
[15] = test system: Pseudomonas aeruginosa; assay: Antibacterial activity against Pseudomonas aeruginosa at 30 ug/ml by agar plate diffusion technique; conditions: read-out: IZ
[16] = test system: Bacillus subtilis; assay: Antibacterial activity against Bacillus subtilis at 10 ug/ml by agar plate diffusion technique; conditions: read-out: IZ
[17] = test system: Bacillus subtilis; assay: Antibacterial activity against Bacillus subtilis at 20 ug/ml by agar plate diffusion technique; conditions: read-out: IZ
[18] = test system: Bacillus subtilis; assay: Antibacterial activity against Bacillus subtilis at 30 ug/ml by agar plate diffusion technique; conditions: read-out: IZ
[19] = test system: Staphylococcus aureus; assay: Antibacterial activity against Staphylococcus aureus at 10 ug/ml by agar plate diffusion technique; conditions: read-out: IZ
[20] = test system: Staphylococcus aureus; assay: Antibacterial activity against Staphylococcus aureus at 20 ug/ml by agar plate diffusion technique; conditions: read-out: IZ
[21] = test system: Staphylococcus aureus; assay: Antibacterial activity against Staphylococcus aureus at 30 ug/ml by agar plate diffusion technique; conditions: read-out: IZ
[22] = test system: Rattus norvegicus; assay: Antiinflammatory activity in Wistar Albino rat assessed as inhibition of carrageenan-induced paw oedema at 20 mg/kg after 1 hr relative to control
In short: (§2)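 Wistar albino rats, 150–200 g, six per group, dosed orally with a 20 mg/kg suspension; control gets 0.1 ml 1% gum acacia. After 30 min, 0.1 ml 1% carrageenan in saline is injected subplantar into the right hind paw. Paw volume is read by plethysmograph at 0–4 h. Inhibition = 100(1 − Vtest/Vcontrol) on mean volume increase.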

[23] = test system: Rattus norvegicus; assay: Antiinflammatory activity in Wistar Albino rat assessed as inhibition of carrageenan-induced paw oedema at 20 mg/kg after 2 hrs relative to control; in short: as §2
[24] = test system: Rattus norvegicus; assay: Antiinflammatory activity in Wistar Albino rat assessed as inhibition of carrageenan-induced paw oedema at 20 mg/kg after 3 hrs relative to control; in short: as §2
[25] = test system: Rattus norvegicus; assay: Antiinflammatory activity in Wistar Albino rat assessed as inhibition of carrageenan-induced paw oedema at 20 mg/kg after 4 hrs relative to control; in short: as §2

Row | Compound | Activity [1] [%] | Activity [2] [%] | zone of inhibition at 10 µg/mL [4] [mm] | zone of inhibition at 20 µg/mL [5] [mm] | zone of inhibition at 30 µg/mL [6] [mm] | zone of inhibition at 10 µg/mL [7] [mm] | zone of inhibition at 20 µg/mL [8] [mm] | zone of inhibition at 30 µg/mL [9] [mm] | zone of inhibition at 10 µg/mL [10] [mm] | zone of inhibition at 20 µg/mL [11] [mm] | zone of inhibition at 30 µg/mL [12] [mm] | zone of inhibition at 10 µg/mL [13] [mm] | zone of inhibition at 20 µg/mL [14] [mm] | zone of inhibition at 30 µg/mL [15] [mm] | zone of inhibition at 10 µg/mL [16] [mm] | zone of inhibition at 20 µg/mL [17] [mm] | zone of inhibition at 30 µg/mL [18] [mm] | zone of inhibition at 10 µg/mL [19] [mm] | zone of inhibition at 20 µg/mL [20] [mm] | zone of inhibition at 30 µg/mL [21] [mm] | other results
1 | COc1ccc(Cl)c(-c2nnc3sc(-c4cc(C)nc5ccccc45)nn23)c1 | 7.6 | 12.65 | 6.18 | 13.8 | 18.8 | 5.62 | 12.6 | 18.5 | 5.16 | 9.12 | 16.7 | 5.31 | 10.3 | 16.1 | 7.06 | 11.1 | 16.4 | 6.89 | 12.1 | 16.1 | Activity [3]: 21.06%; inhibition in vivo at 20 mg/kg [22]: 8.68%; inhibition in vivo at 20 mg/kg [23]: 20.2%; inhibition in vivo at 20 mg/kg [24]: 24.1%; inhibition in vivo at 20 mg/kg [25]: 27.4%
2 | COc1ccc(Cl)c(-c2nnc3sc(-c4ccnc(F)c4)nn23)c1 | 4.12 | 11.35 | 7.68 | 14.5 | 21.7 | 6.68 | 12.6 | 20.5 | 8.1 | 14.7 | 19.7 | 8.68 | 14.9 | 19.5 | 7.78 | 14.1 | 19.2 | 7.29 | 14.1 | 19.2 | Activity [3]: 20.34%; inhibition in vivo at 20 mg/kg [22]: 18.5%; inhibition in vivo at 20 mg/kg [23]: 24.6%; inhibition in vivo at 20 mg/kg [24]: 25.9%; inhibition in vivo at 20 mg/kg [25]: 28.1%
3 | Cc1occc1-c1nnc(S)n1N |  |  | 3 | 6.82 | 12.4 | 3.27 | 6.94 | 13.5 | 6.74 | 9.16 | 12.8 | 6.12 | 9.16 | 12.8 | 5.8 | 8.94 | 11.2 | 5.46 | 8.16 | 11.3 | 
4 | COc1ccc2[nH]c(C)c(Cc3nn4c(Cc5ccc(OC)c(OC)c5)nnc4s3)c2c1 | 19.23 | 27.82 | 4.62 | 8.02 | 12.1 | 4.9 | 7.58 | 10.8 | 4.48 | 7.42 | 12.4 | 4.04 | 7.42 | 12.6 | 4.07 | 7.21 | 12.3 | 4.06 | 8.08 | 12 | Activity [3]: 29.04%; inhibition in vivo at 20 mg/kg [22]: 10.5%; inhibition in vivo at 20 mg/kg [23]: 16.2%; inhibition in vivo at 20 mg/kg [24]: 21.4%; inhibition in vivo at 20 mg/kg [25]: 28.4%
5 | CCCCC1C(=O)N(c2ccccc2)N(c2ccccc2)C1=O [PHENYLBUTAZONE] |  |  |  |  |  |  |  |  |  |  |  |  |  |  |  |  |  |  |  |  | inhibition in vivo at 20 mg/kg [22]: 21.2%; inhibition in vivo at 20 mg/kg [23]: 33.6%; inhibition in vivo at 20 mg/kg [24]: 40.8%; inhibition in vivo at 20 mg/kg [25]: 45.4%
6 | Cc1occc1-c1nnc2n1NC(c1ccc[nH]1)S2 (centres undefined) | 7.14 | 17.45 | 5.24 | 9.16 | 14.8 | 5.1 | 9.42 | 13.2 | 5.11 | 8.42 | 15.7 | 6.67 | 12.3 | 14.7 | 5.33 | 10.7 | 16.3 | 4.6 | 8.12 | 12.3 | Activity [3]: 23%; inhibition in vivo at 20 mg/kg [22]: 13.7%; inhibition in vivo at 20 mg/kg [23]: 18.2%; inhibition in vivo at 20 mg/kg [24]: 20.3%; inhibition in vivo at 20 mg/kg [25]: 22.7%
7 | COc1ccc(Cc2nnc(S)n2N)cc1OC |  |  | 2.76 | 5.14 | 11 | 2.67 | 4.92 | 10.7 | 4.86 | 7.58 | 10.1 | 5.06 | 6.76 | 8.24 | 5.06 | 7.26 | 9.83 | 4.72 | 7.14 | 9.52 | 
8 | COc1ccc(Cl)c(-c2nnc3sc(-c4cc(-c5ccccc5)nc5ccccc45)nn23)c1 | 5.34 | 15.68 | 5.64 | 12.8 | 18.8 | 6.04 | 11.6 | 17.6 | 6.86 | 11.7 | 16.5 | 6.72 | 11.4 | 15.5 | 6.82 | 11.2 | 16.2 | 5.82 | 10.1 | 16.4 | Activity [3]: 26.85%; inhibition in vivo at 20 mg/kg [22]: 11.6%; inhibition in vivo at 20 mg/kg [23]: 17.2%; inhibition in vivo at 20 mg/kg [24]: 20.1%; inhibition in vivo at 20 mg/kg [25]: 24.5%
9 | O=C([O-])Cc1ccccc1Nc1c(Cl)cccc1Cl.[Na+] [DICLOFENAC SODIUM] | 32.23 | 38.15 |  |  |  |  |  |  |  |  |  |  |  |  |  |  |  |  |  |  | Activity [3]: 43.25%
10 | COC1=CC(=O)C[C@@H](C)[C@]12Oc1c(Cl)c(OC)cc(OC)c1C2=O [GRISEOFULVIN] |  |  |  |  | 24.7 |  |  | 23.1 |  |  |  |  |  |  |  |  |  |  |  |  | 
11 | O=C(N[C@H](CO)[C@H](O)c1ccc([N+](=O)[O-])cc1)C(Cl)Cl [CHLORAMPHENICOL] |  |  |  |  |  |  |  |  |  |  | 23.7 |  |  | 25.4 |  |  | 24.6 |  |  | 26.1 | 
12 | COc1ccc(Cl)c(-c2nnc(S)n2N)c1 |  |  | 2.33 | 5.18 | 9.79 | 2.59 | 5.02 | 11 | 5.08 | 7.16 | 9.17 | 5.23 | 7.26 | 9.1 | 4.25 | 7.05 | 10.1 | 5.16 | 7.28 | 9.06 | 
13 | CN[C@H](CC(C)C)C(=O)N[C@H]1C(=O)N[C@@H](CC(N)=O)C(=O)N[C@H]2C(=O)N[C@H]3C(=O)N[C@H](C(=O)N[C@H](C(=O)O)c4cc(O)cc(O)c4-c4cc3ccc4O)[C@H](O)c3ccc(c(Cl)c3)Oc3cc2cc(c3O[C@@H]2O[C@H](CO)[C@@H](O)[C@H](O)[C@H]2O[C@H]2C[C@](C)(N)[C@H](O)[C@H](C)O2)Oc2ccc(cc2Cl)[C@H]1O [VANCOMYCIN] |  |  |  |  |  |  |  |  |  |  |  |  |  |  |  |  | 23 |  |  |  | 
14 | NCC[C@H](O)C(=O)N[C@@H]1C[C@H](N)[C@@H](O[C@H]2O[C@H](CN)[C@@H](O)[C@H](O)[C@H]2O)[C@H](O)[C@H]1O[C@H]1O[C@H](CO)[C@@H](O)[C@H](N)[C@H]1O [AMIKACIN] |  |  |  |  |  |  |  |  |  |  |  |  |  | 23 |  |  |  |  |  |  | 
